The record followed here is PubChem BioAssay AID492951 (Molecular Libraries Program, Specialized Chemistry Center, …, 2010).

Values without a mark were called inactive. Active and inactive are the calls of the source.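 The calls were made as follows: active = inhibition above 10%; inactive = the rest.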

Chain of Hexokinase-4 (Homo sapiens) (P35557 whole entry, looked up): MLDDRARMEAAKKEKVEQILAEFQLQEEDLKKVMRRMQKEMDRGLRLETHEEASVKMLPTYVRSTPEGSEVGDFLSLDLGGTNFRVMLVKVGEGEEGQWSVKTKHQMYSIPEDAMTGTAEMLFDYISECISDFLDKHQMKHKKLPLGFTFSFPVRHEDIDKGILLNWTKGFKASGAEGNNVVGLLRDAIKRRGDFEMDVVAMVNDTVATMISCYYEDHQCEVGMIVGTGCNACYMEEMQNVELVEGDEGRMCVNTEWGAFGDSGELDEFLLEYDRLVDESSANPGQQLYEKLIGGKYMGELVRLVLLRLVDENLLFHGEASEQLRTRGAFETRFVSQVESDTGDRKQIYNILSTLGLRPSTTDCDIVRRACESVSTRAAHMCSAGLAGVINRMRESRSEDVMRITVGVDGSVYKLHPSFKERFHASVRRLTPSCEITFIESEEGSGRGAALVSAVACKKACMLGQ

In this assay the target is Hexokinase-4 (Homo sapiens) (UniProt P35557). In words: human glucokinase inhibition, counter-screen for TbHK1 inhibitor project, biochemical, recombinant hGlck (AID 492951). The conditions noted are these: G6PDH-coupled NADH absorbance 340 nm, at 10 µM; active compounds read high. The gist of the method:
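Test system: purified recombinant human glucokinase (HK4) with G6PDH coupling enzyme / Reagent: 20 mM glucose as reaction starter, plus 1 mM ATP / Timing: 10 min room-temperature compound-enzyme preincubation before glucose addition / Measured by: A340 of NADH / Repeats: three replicates per compound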
Background: A counterscreen serves to expose hits that act by an unwanted route or on another target.
Consider `COc1ccc(C(=O)Nc2ccccc2C(=O)O)cc1`, for which the result was inactive.
In the case of `O=C(Nc1cc(Cl)ccc1C(=O)O)c1ccncc1`, the result was inactive.
For the molecule `COC(=O)c1ccc(Cl)cc1NS(=O)(=O)c1ccc(OC)cc1`, the outcome was inactive.
Consider `Cc1ccc(C(=O)Nc2cc(Cl)ccc2C(=O)O)cc1`, for which the outcome was inactive.
The same measure, in the same setting: to `COc1ccc(C(=O)Nc2cc(C(=O)O)ccc2Cl)cc1` belongs “inactive”; to `COc1ccc2c(=O)n(-c3ccccc3)sc2c1`, “inactive”.
As usually defined, the inhibition is the drop in the measured response relative to a control, in per cent. Regarding `O=C(Nc1cc(Cl)ccc1C(=O)O)c1ccc(-c2cccs2)cc1`, the inhibition was 30.3% (active).
Take `COc1ccc(C(=O)Nc2cc(Cl)ccc2S(N)(=O)=O)cc1`: the inhibition was 11.1% (active).
With `O=C(c1ccccc1)n1sc2ccccc2c1=O`, the result was inactive.
As for `O=C(CCn1sc2ccccc2c1=O)Nc1ccccc1`, the outcome was inactive.
With `O=c1c2ccccc2sn1-c1cccc(F)c1`, the inhibition is 28.2% (active).
The same measure, in the same setting: to `O=c1s[nH]c2ccccc12` belongs 48.8% (active).
With `CC(C(=O)Nc1ccccc1)n1sc2ccccc2c1=O` (stereo not drawn), the inhibition was 9.6%.
As to `COc1ccc(C(=O)NC(CC(=O)O)c2ccccc2)cc1` (stereo not drawn), the inhibition was 4%.
In the case of `Cc1ccc(NC(=O)Cn2sc3ccccc3c2=O)cc1`, the inhibition is 2.1%.
For `O=C(Cn1sc2ccccc2c1=O)Nc1ccc(Cl)cc1`, the result was inactive.
Regarding `CC(=O)Nc1ccc2sn(-c3ccccc3)c(=O)c2c1`, the inhibition was 51.9% (active).
Still for that read-out and setting: to `O=C(NCc1ccccc1)n1sc2ccccc2c1=O` belongs 38.3% (active).
As for `CC(C)(C)c1ccc(C(=O)Nc2cc(Cl)c(F)cc2C(=O)O)cc1`, the outcome was inactive.
On the same count and under the same terms, to `COc1ccc(C(=O)Nc2cc(Cl)ccc2C(=O)O)cn1` belongs “inactive”.
As to `COc1ccc(C(=O)Nc2cc(Cl)c(Br)cc2C(=O)O)cc1`, the inhibition was 22.3% (active).
With `COc1ccc(C(=O)Nc2cc(Cl)ccc2C(N)=O)cc1`, the inhibition was 17.9% (active).
For `N#Cc1ccc2sn(-c3ccccc3)c(=O)c2c1`, the inhibition was 4.3%.
Take `O=c1c2cccnc2sn1-c1ccccc1`: the inhibition is 91.5% (active).
For the molecule `CC(C)(C)c1ccc(C(=O)Nc2cc(Cl)ccc2C(=O)O)cc1`, the outcome was inactive.
As for `O=c1c2ccc(F)cc2sn1-c1ccccc1`, the inhibition was 37.8% (active).
`Cc1ccc(C(=O)Nc2cc(Cl)ccc2C(=O)O)cc1C`: the result was inactive.
Regarding `O=c1c2cc([N+](=O)[O-])ccc2sn1-c1ccccc1`, the inhibition was 11.4% (active).
Turning to `N#Cc1ccc2c(=O)n(-c3ccccc3)sc2c1`, the inhibition is 54% (active).
Take `COc1cccc(-n2sc3ccccc3c2=O)c1`: the inhibition was 49.9% (active).
With `OB1OCc2cc(C(F)(F)F)ccc21`, the outcome was inactive.
In the case of `O=C(Cn1sc2ccccc2c1=O)NC1CCCCC1`, the inhibition was 8.01%.
Consider `Cn1c2ccccc2c(=O)n1-c1ccccc1`, for which the result was inactive.
On to `CC(C)(C)c1ccc(C(=O)Nc2cc(Br)ccc2C(=O)O)cc1`, for which the inhibition was 26.2% (active).
For `O=C(Cn1sc2ccccc2c1=O)Nc1ccccc1I`, the inhibition is 14.5% (active).
As to `CC(C)(C)c1ccc(C(=O)Nc2cc(Cl)ccc2O)cc1`, the outcome was inactive.
As for `O=C(Cn1sc2ccccc2c1=O)Nc1cccc(F)c1`, the inhibition was 14.3% (active).
Regarding `COc1ccc(C(=O)Nc2cc(Cl)c(C)cc2C(=O)O)cc1`, the inhibition was 17.6% (active).
